Reference: ChEMBL document CHEMBL1129264, “Mercaptoacyl dipeptides as orally active dual inhibitors of angiotensin-converting enzyme and neutral endopeptidase” (1996)

Legend:
[1] = target: T1, Angiotensin-converting enzyme (Rattus norvegicus) (UniProt P47820); test: Compound was tested for plasma inhibition of Angiotensin I converting enzyme activity in the conscious rat. Expressed as Inhibition of AI pressor response at 4 hr at a dose of 14.3 mg/kg po; type: organism-based; parameters: dose 14.3 mg/kg
T1 sequence (whole entry): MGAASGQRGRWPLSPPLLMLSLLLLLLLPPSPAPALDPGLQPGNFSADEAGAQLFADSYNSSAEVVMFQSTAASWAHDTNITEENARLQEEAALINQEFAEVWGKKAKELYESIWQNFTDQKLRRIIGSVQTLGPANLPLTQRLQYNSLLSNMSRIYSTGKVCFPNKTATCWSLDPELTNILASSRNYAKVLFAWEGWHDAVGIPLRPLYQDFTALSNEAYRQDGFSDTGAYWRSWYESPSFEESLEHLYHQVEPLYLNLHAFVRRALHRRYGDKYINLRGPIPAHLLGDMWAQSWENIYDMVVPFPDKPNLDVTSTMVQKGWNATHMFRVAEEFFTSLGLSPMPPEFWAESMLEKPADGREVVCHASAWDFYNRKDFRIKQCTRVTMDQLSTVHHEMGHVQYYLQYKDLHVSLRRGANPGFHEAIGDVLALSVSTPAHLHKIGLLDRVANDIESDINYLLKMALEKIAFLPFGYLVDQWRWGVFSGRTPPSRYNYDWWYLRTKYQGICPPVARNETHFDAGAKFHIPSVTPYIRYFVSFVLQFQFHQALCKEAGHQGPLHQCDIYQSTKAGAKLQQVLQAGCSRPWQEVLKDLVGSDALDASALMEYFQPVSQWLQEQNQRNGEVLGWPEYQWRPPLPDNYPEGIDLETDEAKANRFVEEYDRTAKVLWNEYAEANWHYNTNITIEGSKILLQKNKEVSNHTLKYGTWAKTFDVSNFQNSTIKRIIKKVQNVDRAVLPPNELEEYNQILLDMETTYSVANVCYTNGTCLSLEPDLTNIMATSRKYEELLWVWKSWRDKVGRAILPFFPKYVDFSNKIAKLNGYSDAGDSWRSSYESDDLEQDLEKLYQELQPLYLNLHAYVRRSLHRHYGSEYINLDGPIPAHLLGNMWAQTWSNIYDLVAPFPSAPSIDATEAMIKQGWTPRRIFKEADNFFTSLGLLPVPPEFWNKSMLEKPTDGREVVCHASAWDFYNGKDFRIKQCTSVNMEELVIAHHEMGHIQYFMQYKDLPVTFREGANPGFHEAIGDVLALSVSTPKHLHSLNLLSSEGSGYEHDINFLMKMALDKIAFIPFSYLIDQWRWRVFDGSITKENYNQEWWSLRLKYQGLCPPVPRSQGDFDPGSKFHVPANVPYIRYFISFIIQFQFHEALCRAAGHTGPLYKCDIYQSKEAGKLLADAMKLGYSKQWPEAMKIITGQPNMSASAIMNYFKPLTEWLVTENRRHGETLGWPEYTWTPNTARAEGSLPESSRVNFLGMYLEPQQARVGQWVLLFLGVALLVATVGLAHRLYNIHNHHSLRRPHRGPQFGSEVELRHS
Summary of the method: (§1)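 Male conscious normotensive Sprague-Dawley rats (275-390 g), prepared under methohexital sodium (75 mg/kg ip) with femoral arterial and venous catheters. The next day, pressor responses to three angiotensin-I challenges (300 ng/kg iv) were recorded. Compound was then given orally and angiotensin-I challenges were repeated at set times. Percent inhibition is relative to the mean of the three baseline responses.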

[2] = target: T1, Angiotensin-converting enzyme (Rattus norvegicus); test: Compound was tested for plasma inhibition of Angiotensin I converting enzyme activity in the conscious rat. Expressed as Inhibition of AI pressor response at 2 hr at a dose of 14.3 mg/kg po; type: organism-based; parameters: dose 14.3 mg/kg
Summary of the method: (§2)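 Male conscious normotensive Sprague-Dawley rats (275-390 g), given femoral arterial and venous catheters under methohexital sodium (75 mg/kg ip) anesthesia. Next day, pressor responses to three angiotensin-I challenges (300 ng/kg iv) recorded by direct arterial pressure. Compound then dosed orally, and AI challenge repeated at set times. Each post-dose response compared with the mean of the three baseline responses, giving % inhibition.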

[3] = target: T1, Angiotensin-converting enzyme (Rattus norvegicus); test: Compound was tested for plasma inhibition of Angiotensin I converting enzyme activity in the conscious rat. Expressed as Inhibition of AI pressor response at 1 hr at a dose of 14.3 mg/kg po; type: organism-based; parameters: dose 14.3 mg/kg; summary of the method: as §2
[4] = system: Rattus norvegicus; test: Plasma ANF Concentration in the Conscious Rat at a dose of 14.3(po)mg/kg at 0.5 h; type: functional
Summary of the method: (§3)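 Male Sprague-Dawley rats (275-390 g), catheterized in femoral artery and vein under ketamine (150 mg/kg)/acepromazine, tethered and recovered 24 h, studied conscious. Continuous iv rat ANF(99-126) infusion at 450 ng/kg/min for 5 h; baseline blood at 60 min, then oral dosing, sampling at 30-240 min.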

[5] = system: Rattus norvegicus; test: Plasma ANF Concentration in the Conscious Rat at a dose of 14.3(po)mg/kg at 2 h; type: functional; summary of the method: as §3
[6] = system: Rattus norvegicus; test: Plasma ANF Concentration in the Conscious Rat at a dose of 14.3(po)mg/kg at 4 h; type: functional; summary of the method: as §3
[7] = target: T1, Angiotensin-converting enzyme (Rattus norvegicus); test: Compound was tested for plasma inhibition of Angiotensin I converting enzyme activity in the conscious rat. Expressed as Inhibition of AI pressor response at 6 hr at a dose of 14.3 mg/kg po; type: organism-based; parameters: dose 14.3 mg/kg; summary of the method: as §1
[8] = system: Rattus norvegicus; test: Plasma ANF Concentration in the Conscious Rat at a dose of 14.3(po)mg/kg at 1 h; type: functional; summary of the method: as §3
[9] = target: T1, Angiotensin-converting enzyme (Rattus norvegicus); test: Compound was tested for plasma inhibition of Angiotensin I converting enzyme activity in the conscious rat. Expressed as Inhibition of AI pressor response at 4 hr at a dose of 12.1 mg/kg po; type: organism-based; parameters: dose 12.1 mg/kg; summary of the method: as §2
[10] = target: T1, Angiotensin-converting enzyme (Rattus norvegicus); test: Compound was tested for plasma inhibition of Angiotensin I converting enzyme activity in the conscious rat. Expressed as Inhibition of AI pressor response at 1 hr at a dose of 12.1 mg/kg po; type: organism-based; parameters: dose 12.1 mg/kg; summary of the method: as §2
[11] = target: T1, Angiotensin-converting enzyme (Rattus norvegicus); test: Compound was tested for plasma inhibition of Angiotensin I converting enzyme activity in the conscious rat. Expressed as Inhibition of AI pressor response at 2 hr at a dose of 12.1 mg/kg po; type: organism-based; parameters: dose 12.1 mg/kg; summary of the method: as §2
[12] = target: T1, Angiotensin-converting enzyme (Rattus norvegicus); test: Compound was tested for plasma inhibition of Angiotensin I converting enzyme activity in the conscious rat. Expressed as Inhibition of AI pressor response at 6 hr at a dose of 12.1 mg/kg po; type: organism-based; parameters: dose 12.1 mg/kg; summary of the method: as §1
[13] = system: Rattus norvegicus; test: Plasma ANF Concentration in the Conscious Rat at a dose of 11.7(po)mg/kg at 1 h; type: functional
Summary of the method: (§4)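 Male Sprague-Dawley rats (275-390 g) received femoral artery and vein catheters under ketamine (150 mg/kg)/acepromazine and recovered for 24 h, tethered, before study conscious. ratANF(99-126) was infused at 450 ng/kg/min iv for 5 h. Baseline blood was drawn at 60 min into the infusion, then compound was given po.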

[14] = system: Rattus norvegicus; test: Plasma ANF Concentration in the Conscious Rat at a dose of 11.7(po)mg/kg at 4 h; type: functional; summary of the method: as §4
[15] = target: T1, Angiotensin-converting enzyme (Rattus norvegicus); test: Compound was tested for plasma inhibition of Angiotensin I converting enzyme activity in the conscious rat. Expressed as Inhibition of AI pressor response at 2 hr at a dose of 11.7 mg/kg po; type: organism-based; parameters: dose 11.7 mg/kg; summary of the method: as §2
[16] = target: T1, Angiotensin-converting enzyme (Rattus norvegicus); test: Compound was tested for plasma inhibition of Angiotensin I converting enzyme activity in the conscious rat. Expressed as Inhibition of AI pressor response at 6 hr at a dose of 11.7 mg/kg po; type: organism-based; parameters: dose 11.7 mg/kg; summary of the method: as §1
[17] = system: Rattus norvegicus; test: Plasma ANF Concentration in the Conscious Rat at a dose of 11.7(po)mg/kg at 0.5 h; type: functional; summary of the method: as §4
[18] = target: T1, Angiotensin-converting enzyme (Rattus norvegicus); test: Compound was tested for plasma inhibition of Angiotensin I converting enzyme activity in the conscious rat. Expressed as Inhibition of AI pressor response at 1 hr at a dose of 11.7 mg/kg po; type: organism-based; parameters: dose 11.7 mg/kg; summary of the method: as §2
[19] = target: T1, Angiotensin-converting enzyme (Rattus norvegicus); test: Compound was tested for plasma inhibition of Angiotensin I converting enzyme activity in the conscious rat. Expressed as Inhibition of AI pressor response at 4 hr at a dose of 11.7 mg/kg po; type: organism-based; parameters: dose 11.7 mg/kg; summary of the method: as §2
[20] = system: Rattus norvegicus; test: Plasma ANF Concentration in the Conscious Rat at a dose of 11.7(po)mg/kg at 2 h; type: functional; summary of the method: as §4
[21] = target: T1, Angiotensin-converting enzyme (Rattus norvegicus); test: Compound was tested for plasma inhibition of Angiotensin I converting enzyme activity in the conscious rat. Expressed as Inhibition of AI pressor response at 1 hr at a dose of 14.5 mg/kg po; type: organism-based; parameters: dose 14.5 mg/kg; summary of the method: as §2
[22] = target: T1, Angiotensin-converting enzyme (Rattus norvegicus); test: Compound was tested for plasma inhibition of Angiotensin I converting enzyme activity in the conscious rat. Expressed as Inhibition of AI pressor response at 4 hr at a dose of 14.5 mg/kg po; type: organism-based; parameters: dose 14.5 mg/kg; summary of the method: as §1
[23] = target: T1, Angiotensin-converting enzyme (Rattus norvegicus); test: Compound was tested for plasma inhibition of Angiotensin I converting enzyme activity in the conscious rat. Expressed as Inhibition of AI pressor response at 6 hr at a dose of 14.5 mg/kg po; type: organism-based; parameters: dose 14.5 mg/kg; summary of the method: as §1
[24] = target: T1, Angiotensin-converting enzyme (Rattus norvegicus); test: Compound was tested for plasma inhibition of Angiotensin I converting enzyme activity in the conscious rat. Expressed as Inhibition of AI pressor response at 2 hr at a dose of 14.5 mg/kg po; type: organism-based; parameters: dose 14.5 mg/kg; summary of the method: as §2

| inhibition [1] | inhibition [2] | inhibition [3] | inhibition [7] | inhibition [15] | inhibition [16] | inhibition [18] | inhibition [19] | Structure (SMILES) | Control [4] | Control [5] | Control [6] | Control [8] | Control [13] | Control [14] | Control [17] | Control [20] | also measured |
| --- | --- | --- | --- | --- | --- | --- | --- | --- | --- | --- | --- | --- | --- | --- | --- | --- | --- |
| 70% | 75% | 79% | 55% |  |  |  |  | CCOC(=O)[C@H](Cc1ccc(OC(=O)c2ccncc2)cc1)NC(=O)C1(NC(=O)[C@H](SC(C)=O)C(C)C)CCCC1 | 165% | 183% | 159% | 193% |  |  |  |  |  |
|  |  |  |  |  |  |  |  | CC(=O)S[C@@H](C(=O)NC1(C(=O)N[C@@H](Cc2ccc(O)cc2)C(=O)OC(C)C)CCCC1)C(C)C |  |  |  |  |  |  |  |  | inhibition [9]: 81%; inhibition [10]: 67%; inhibition [11]: 85%; inhibition [12]: 78% |
|  |  |  |  | 90% | 78% | 97% | 87% | COC(=O)[C@H](Cc1ccc(OC)cc1)NC(=O)C1(NC(=O)[C@H](SC(C)=O)C(C)C)CCCC1 |  |  |  |  | 337% | 342% | 279% | 263% |  |
|  |  |  |  | 81% | 77% | 73% | 79% | CCOC(=O)[C@H](Cc1ccc(OC)cc1)NC(=O)C1(NC(=O)[C@H](SC(C)=O)C(C)C)CCCC1 |  |  |  |  | 346% | 251% | 275% | 250% |  |
| 67% | 75% | 78% | 60% |  |  |  |  | CCOC(=O)[C@H](Cc1ccc(OC(=O)c2cccnc2)cc1)NC(=O)C1(NC(=O)[C@H](SC(C)=O)C(C)C)CCCC1 | 246% | 246% | 277% | 234% |  |  |  |  |  |
|  |  |  |  |  |  |  |  | CCCCOC(=O)[C@H](Cc1ccc(O)cc1)NC(=O)C1(NC(=O)[C@H](SC(=O)CN2CCOCC2)C(C)C)CCCC1 |  |  |  |  |  |  |  |  | inhibition [21]: 57%; inhibition [22]: 34%; inhibition [23]: 12%; inhibition [24]: 53% |
